Screens as filed in PubChem.
Only some compounds are listed: those with a hit (about 3.7% of all), similar ones and a draw of the others.
hERG protect: hERG (human) protection from proarrhythmic block; Q12809; CHO-hERG, FluxOR thallium flux, dofetilide IC70 present; activation (rescue from dofetilide block), less the hit threshold, % at 10 µM; hit rate 0.51% among 310,000; AID 1511;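 active means activation above the mean of controls blocked by dofetilide plus 5 SD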;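 further: thallium influx through hERG after potassium depolarization seen as dye fluorescence rise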
KCNK9 inh-1: blocks the human KCNK9 two-pore domain potassium channel; hit rate 1.2% among 310,000; Q9NPC2; B-score at 10 µM; HEK293 KCNK9, FluxOR thallium flux fluorescence; hits give low values;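 active means ratio B-score over 3 SD below the library mean, with starting fluorescence within 5 SD of its mean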;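 further: negative B-score means less thallium flux so channel inhibition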
KCNK3 block: human KCNK3 channel inhibition, primary screen; O14649; CHO-KCNK3 thallium flux, FluxOR fluorescence; hits give low values; B-score at 10 µM; hit rate 0.84% among 340,000;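 active means B-score under library mean minus 4 SD, starting fluorescence ratio at most library mean plus 5 SD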;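 further: more negative B-score means stronger inhibition of thallium flux through KCNK3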
KCNQ1 block: human KCNQ1 channel inhibition. P51787. CHO-K1 KCNQ1, FluxOR thallium flux fluorescence; hits give high values. B-score at 10 µM. hit rate 1.3% among 310,000. AID 2642;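 active means compounds whose thallium flux B-score, printed positive for inhibition, exceeds three library SD while starting fluorescence stays within three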;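 further: channel opened by potassium depolarization with thallium stimulus after 20 min compound exposure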
Target sequence (P51787 whole entry, looked up): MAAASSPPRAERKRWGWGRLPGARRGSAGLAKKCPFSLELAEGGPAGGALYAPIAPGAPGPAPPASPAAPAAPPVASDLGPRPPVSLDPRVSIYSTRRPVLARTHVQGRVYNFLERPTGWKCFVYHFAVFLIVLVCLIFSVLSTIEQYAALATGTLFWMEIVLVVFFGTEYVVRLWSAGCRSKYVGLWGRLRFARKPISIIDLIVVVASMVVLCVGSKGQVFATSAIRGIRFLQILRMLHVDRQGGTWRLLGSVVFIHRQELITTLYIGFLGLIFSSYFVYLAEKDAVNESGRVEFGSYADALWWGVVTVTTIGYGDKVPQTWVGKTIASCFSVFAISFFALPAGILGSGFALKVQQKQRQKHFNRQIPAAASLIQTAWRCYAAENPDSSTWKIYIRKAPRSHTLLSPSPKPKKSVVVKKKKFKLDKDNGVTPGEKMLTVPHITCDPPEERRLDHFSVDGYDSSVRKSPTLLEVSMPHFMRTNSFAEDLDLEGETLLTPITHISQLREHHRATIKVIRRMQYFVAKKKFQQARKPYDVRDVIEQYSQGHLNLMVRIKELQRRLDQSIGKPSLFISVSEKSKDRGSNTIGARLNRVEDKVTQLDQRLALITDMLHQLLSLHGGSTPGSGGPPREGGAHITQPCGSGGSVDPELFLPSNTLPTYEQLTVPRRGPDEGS
Kir21 block: blocks the mouse Kir2.1 inward-rectifier potassium channel; P35561; HEK293-Kir2.1, FluxOR thallium flux fluorescence; hits give low values; B-score at 10 µM; hit rate 0.85% among 310,000; AID 1672;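 active means fluorescence ratio B-score at or below minus 3 SD of library scores, with starting-brightness B-score within 2 SD, cut at about -4.2 in these data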;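 further: channel flux triggered by added potassium and thallium sulfate stimulus; B-score of peak minus minimum fluorescence over baseline after thallium stimulus; more negative B-score means stronger Kir2.1 block with less thallium influx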
KCNQ1 act: human KCNQ1 channel potentiation or activation | P51787 | CHO-K1 KCNQ1, thallium flux FluxOR fluorescence; hits give high values | B-score at 10 µM | hit rate 0.35% among 310,000;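 active means fluorescence ratio B-score, a plate-corrected score, at least three library SD, with initial intensity B-score within 5 SD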
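Assay system: CHO-K1 cells stably expressing KCNQ1. Medium: assay buffer for compound exposure, DMSO matched across wells. Timing: 37 °C overnight plating, 90-min dark dye load, 20-min compound pretreatment. Signal: kinetic FluxOR fluorescence, 10 s baseline plus 110 s post-stimulus.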
hERG inh: counter-screen for Kir2.1 inhibitors: effect on human hERG; inhibition, % at 10 µM; hERG-expressing cells, thallium flux; shares compounds with Kir21 block; hit rate 20% among 320;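 further: host cells are CHO cells stably expressing hERG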
KCNK9 inh-2: tests whether Kir2.1 inhibitors also affect human KCNK9; AID 2329; shares compounds with Kir21 block; inhibition, % at 10 µM; hit rate 5% among 320; KCNK9-expressing cells, ion flux inhibition
Kir2-1 patch inh: mouse Kir2.1 inward rectifier channel inhibition. shares compounds with Kir21 block. hit rate 71% among 320. Kir2.1 cells, automated patch-clamp current inhibition. inhibition, % at 25 µM. AID 463252
Large screens that a line does not name were inactive (follow-up assays come after a bar, where shown). Unless noted, how the calls were made is not given here.

CCn1cc(C(=O)N[C@H](C(=O)NC(C)(C)CO)C(C)C)c(=O)c2cc3c(cc21)OCO3	none
COC(=O)C1=C(C)N(Cc2ccccc2)C(=O)/C1=C\c1ccco1	none
CC(=O)N(CC(C)(C)CC=C(C)C)c1ccccc1	Kir21 block -5.9 (no result: KCNK3 block) | hERG inh inactive | KCNK9 inh-2 inactive | Kir2-1 patch inh 9.4%
Cc1c2cnn(CC(=O)NCCCN3CC(C)CC(C)C3)c(=O)c2c(C)n1Cc1ccccc1Cl (stereo not drawn)	none
C=CCc1cc(Cl)ccc1OCCOCCNC(C)CC (stereo not drawn)	Kir21 block -7 | hERG inh inactive | KCNK9 inh-2 inactive | Kir2-1 patch inh 42%
C/C(=N\NC(=O)c1ccc(O)cc1)c1ccc(NC(=O)Cc2ccccc2)cc1	none
CCCCN(C(=O)COc1ccc(C)cc1OC)c1c(N)n(CCC)c(=O)[nH]c1=O	none
Cc1ccc(NC(=O)COc2ccccc2CNC(C)(C)CC(C)(C)C)cc1	KCNQ1 block 8, Kir21 block -6.3 | hERG inh 50% | KCNK9 inh-2 37% | Kir2-1 patch inh inactive
CC(=O)N1CC(C)Sc2ccc(S(=O)(=O)NCc3ccccc3Cl)cc21 (stereo not drawn)	Kir21 block -6.1 | hERG inh inactive | KCNK9 inh-2 inactive | Kir2-1 patch inh inactive
Cc1ccc2nc(N3CCN(CCO)CC3)nc(-c3ccccc3)c2c1	Kir21 block -7 | hERG inh 60.0% | KCNK9 inh-2 inactive | Kir2-1 patch inh 16.0%
NS(=O)(=O)c1ccc(CCNCc2cc(Br)ccc2OCc2ccccc2F)cc1	Kir21 block -6.3 | hERG inh inactive | KCNK9 inh-2 46% | Kir2-1 patch inh 12%
CC(CCCN(C)C)C(Cc1ccccc1)c1ccccc1 (stereo not drawn)	Kir21 block -6.4 | hERG inh inactive | KCNK9 inh-2 inactive | Kir2-1 patch inh 4.0%
Cc1cccc(-c2noc(CN(C(=O)/C=C/c3ccccc3Cl)C(C)C)n2)c1	none
CC1CC2(CCCCC2)Nc2c1ccc1ccccc21 (stereo not drawn)	none
COc1ccc(CCC(C)NCc2cccc(Br)c2)cc1 (stereo not drawn)	Kir21 block -11 | hERG inh inactive | KCNK9 inh-2 inactive | Kir2-1 patch inh 54%
CCCCOc1c(Br)cc(/C=N/O)cc1OCC	Kir21 block -7.3 | hERG inh inactive | KCNK9 inh-2 inactive | Kir2-1 patch inh 11.1%
O=C(NCCc1ccc(Cl)cc1)C1(c2ccccc2)CC1	Kir21 block -9.5 | hERG inh inactive | KCNK9 inh-2 inactive | Kir2-1 patch inh 44%
Cc1ccccc1NC(=O)CCNS(=O)(=O)c1cccc2nsnc12	none
Cc1cc(Cl)cc(Br)c1OCCCNCC(C)O (stereo not drawn)	Kir21 block -9.32 | hERG inh inactive | KCNK9 inh-2 inactive | Kir2-1 patch inh 39.4%
S=C(N/N=C/c1ccc(Br)cc1)N1CCCCC1	none
CCn1c(CSc2nc3ccccc3s2)nnc1SCC(=O)OC(C)(C)C	Kir21 block -8.7 | hERG inh inactive | KCNK9 inh-2 inactive | Kir2-1 patch inh 31%
COC(CNC(=O)CCCn1nnnc1CN1CCOCC1)c1cccs1 (stereo not drawn)	none
O=C(Nc1ccccc1)N1CCN(Cc2ccc(Cl)cc2)CC1	none
O=C(NC(=S)Nc1ccccc1N1CCCCC1)c1ccc(-c2cccc([N+](=O)[O-])c2)o1	none
Cc1ccc(/C=C/C(=O)N2CCN(S(=O)(=O)/C=C/c3ccccc3)CC2)o1	none
COc1ccccc1/C=C(\NC(=O)c1ccccc1)C(=O)NCc1ccco1	none | hERG inh inactive | KCNK9 inh-2 inactive | Kir2-1 patch inh inactive
NC(=O)C1=C[C@H](c2ccc(Br)cc2)C[C@H](OCc2ccc(CO)cc2)O1	Kir21 block -7.06 | hERG inh inactive | KCNK9 inh-2 inactive | Kir2-1 patch inh 22.7%
CCCN(CCC)S(=O)(=O)c1ccc(Cl)c(OC)c1	Kir21 block -6.22 | hERG inh inactive | KCNK9 inh-2 inactive | Kir2-1 patch inh 32.3%
CCc1noc(C)c1C(=O)NNC(=O)COc1cc(C)ccc1C	none (no result: hERG protect, KCNK9 inh-1, KCNQ1 block, Kir21 block, KCNQ1 act)
Brc1cc(-c2ccccc2)nc(-c2ccccc2)n1	none
Cc1ccc(C(=O)N/C(=C\c2ccc(-c3ccc(Br)cc3)o2)C(=O)NCCCN(C)C)cc1	KCNQ1 block 8, Kir21 block -10 | hERG inh 77% | KCNK9 inh-2 inactive | Kir2-1 patch inh inactive
CCn1cc(C(=O)NCCc2ccccc2)c(=O)c2cc(S(=O)(=O)N(C)C)ccc21	none | hERG inh inactive | KCNK9 inh-2 inactive | Kir2-1 patch inh inactive
CCN(CC)CCCN=Cc1c(O)n(Cc2ccccc2)c(=O)c2ccccc12	none
Cc1ccc(Nc2cc(C)nc3c(C)cccc23)cc1	Kir21 block -8.7 | hERG inh inactive | KCNK9 inh-2 inactive | Kir2-1 patch inh 61.4%
O=C(COC(=O)c1ncc(Cl)c(Cl)c1Cl)Nc1ccccc1OC(F)F	none
CC(=O)Nc1cccc(-c2nc3ccc(NC(C)=O)cc3[nH]2)c1	none
COCCN(C(=O)COC(=O)C1(c2ccccc2)CC1)c1c(N)n(CC(C)C)c(=O)[nH]c1=O	none
CCS(=O)(=O)N1CCC(NC(=O)C(Cc2cc(OC)ccc2OC)NC(C)=O)CC1 (stereo not drawn)	none | hERG inh inactive | KCNK9 inh-2 inactive | Kir2-1 patch inh inactive
COc1ccc(-c2cc(C(=O)N3CCCc4ccccc43)no2)cc1	none
Cc1cc(OCC(O)CN2CCc3ccccc3C2)cc(C(C)C)c1 (stereo not drawn)	Kir21 block -13.1 | hERG inh 58.0% | KCNK9 inh-2 inactive | Kir2-1 patch inh 6.0%
O=C(Oc1ccc2ccccc2c1Cl)N1CCCC1	none
Cc1ccccc1OCCSc1nnc(C)n1-c1ccccc1	Kir21 block -6.7 | hERG inh inactive | KCNK9 inh-2 inactive | Kir2-1 patch inh 54%
FC(F)(F)c1ccc(Oc2ccccc2Cl)nc1	none
